This is an account of results in ChEMBL document CHEMBL2434886, “Development of 3,4-dihydroisoquinolin-1(2H)-one derivatives for the Positron Emission Tomography (PET) imaging of σ₂ receptors” (Eur J Med Chem, 2013).

Series [1] can be described thus: Selectivity ratio of Ki for sigma 1 receptor in guinea pig brain membranes without cerebellum to Ki for sigma 2 receptor in Wistar Hannover rat liver membranes. The series is classed as cell membranes. To be noted: Membrane.
Series [2] in a line: Displacement of [3H]-DTG from sigma 2 receptor in Wistar Hannover rat liver membranes. The series is classed as cell membranes, Membrane.
Series [3] addresses Sigma non-opioid intracellular receptor 1 (Cavia porcellus, UniProt Q60492). The series is described as follows: Displacement of (+)-[3H]-pentazocine from sigma 1 receptor in Dunkin guinea pig brain membranes without cerebellum. The series is classed as cell membranes, Membrane.
Series [4] concerns the target T1, 5-hydroxytryptamine receptor 1A (Homo sapiens, UniProt P08908).
T1 sequence (P08908 whole entry): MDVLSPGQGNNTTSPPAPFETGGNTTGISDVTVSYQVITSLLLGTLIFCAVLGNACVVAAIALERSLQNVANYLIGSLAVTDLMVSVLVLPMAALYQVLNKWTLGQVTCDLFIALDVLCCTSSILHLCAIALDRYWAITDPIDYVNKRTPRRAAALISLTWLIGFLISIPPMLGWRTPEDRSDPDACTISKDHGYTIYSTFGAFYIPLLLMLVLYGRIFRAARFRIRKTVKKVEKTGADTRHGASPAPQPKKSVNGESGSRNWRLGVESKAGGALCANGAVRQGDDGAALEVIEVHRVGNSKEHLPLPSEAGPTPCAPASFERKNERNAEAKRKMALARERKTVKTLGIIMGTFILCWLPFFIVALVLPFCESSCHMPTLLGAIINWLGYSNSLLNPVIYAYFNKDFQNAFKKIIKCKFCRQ
Put plainly: Displacement of [3H]-8-OH-DPAT from human recombinant 5-HT1A receptor expressed in HEK293-EBNA cells after 120 mins. The series is classed as cell-based. The method in brief: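 HEK293-EBNA membranes ([…] protein) stably expressing human 5-HT1A, 1.0 nM [3H]-8-OH-DPAT, test compound 0.1 nM to 10 mM. Buffer 50 mM Tris-HCl pH 7.4, 5 mM MgSO4. Incubated 120 min at 37 °C, filtered on PEI-soaked GF/C. Nonspecific binding with 10 mM 5-HT.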
Background: Displacement assays read how much labelled ligand stays bound in the presence of the test substance.

The target in series [5] is 5-hydroxytryptamine receptor 7 (Homo sapiens, UniProt P34969). The series is described as follows: Displacement of [3H]-5-CT from human recombinant 5-HT7 receptor expressed in CHO-K1 cells after 120 mins. The series is classed as cell-based.
Sequence of 5-hydroxytryptamine receptor 7 (P34969 whole entry): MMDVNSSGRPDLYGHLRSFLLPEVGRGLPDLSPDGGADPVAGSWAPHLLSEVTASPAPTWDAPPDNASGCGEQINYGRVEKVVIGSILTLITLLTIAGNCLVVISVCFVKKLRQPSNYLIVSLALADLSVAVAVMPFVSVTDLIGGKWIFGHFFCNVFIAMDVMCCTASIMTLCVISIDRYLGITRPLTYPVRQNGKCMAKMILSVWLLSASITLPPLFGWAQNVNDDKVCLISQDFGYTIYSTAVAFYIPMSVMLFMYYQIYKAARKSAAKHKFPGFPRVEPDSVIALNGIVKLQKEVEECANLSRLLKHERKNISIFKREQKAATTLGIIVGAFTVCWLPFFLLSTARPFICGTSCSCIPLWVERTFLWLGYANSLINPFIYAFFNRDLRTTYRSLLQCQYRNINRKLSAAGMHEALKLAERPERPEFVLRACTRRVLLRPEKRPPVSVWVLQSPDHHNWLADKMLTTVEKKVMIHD
For series [6], the system named is Caco-2. The series is described as follows: Efflux ratio of apparent permeability from apical to basolateral side over basolateral to apical side in human Caco2 cells at 1 to 100 uM after 120 mins. To be noted: caco-2, 2 h. The series is classed as ADME, cell-based. Background: Caco-2 cells form a polarised layer with tight junctions and transporters.
Series [7] has as its target T2, Adrenergic receptor alpha-1 (Rattus norvegicus, UniProt P15823+P23944+P43140).
T2 sequence (P15823 whole entry): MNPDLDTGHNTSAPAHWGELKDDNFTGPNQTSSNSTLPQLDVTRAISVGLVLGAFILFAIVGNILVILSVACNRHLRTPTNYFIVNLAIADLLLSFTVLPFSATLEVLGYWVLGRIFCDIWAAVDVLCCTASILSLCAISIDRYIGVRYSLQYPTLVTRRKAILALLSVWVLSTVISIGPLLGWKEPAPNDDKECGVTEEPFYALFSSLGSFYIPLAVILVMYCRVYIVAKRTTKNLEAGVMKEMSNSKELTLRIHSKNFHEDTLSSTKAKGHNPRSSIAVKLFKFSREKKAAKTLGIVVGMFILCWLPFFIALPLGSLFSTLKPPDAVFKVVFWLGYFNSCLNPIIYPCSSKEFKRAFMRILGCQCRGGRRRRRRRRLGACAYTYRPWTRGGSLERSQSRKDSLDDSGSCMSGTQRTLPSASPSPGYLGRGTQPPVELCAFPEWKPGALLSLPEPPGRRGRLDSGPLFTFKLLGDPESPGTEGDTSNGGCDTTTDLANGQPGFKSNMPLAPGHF
T2 sequence (P23944 whole entry): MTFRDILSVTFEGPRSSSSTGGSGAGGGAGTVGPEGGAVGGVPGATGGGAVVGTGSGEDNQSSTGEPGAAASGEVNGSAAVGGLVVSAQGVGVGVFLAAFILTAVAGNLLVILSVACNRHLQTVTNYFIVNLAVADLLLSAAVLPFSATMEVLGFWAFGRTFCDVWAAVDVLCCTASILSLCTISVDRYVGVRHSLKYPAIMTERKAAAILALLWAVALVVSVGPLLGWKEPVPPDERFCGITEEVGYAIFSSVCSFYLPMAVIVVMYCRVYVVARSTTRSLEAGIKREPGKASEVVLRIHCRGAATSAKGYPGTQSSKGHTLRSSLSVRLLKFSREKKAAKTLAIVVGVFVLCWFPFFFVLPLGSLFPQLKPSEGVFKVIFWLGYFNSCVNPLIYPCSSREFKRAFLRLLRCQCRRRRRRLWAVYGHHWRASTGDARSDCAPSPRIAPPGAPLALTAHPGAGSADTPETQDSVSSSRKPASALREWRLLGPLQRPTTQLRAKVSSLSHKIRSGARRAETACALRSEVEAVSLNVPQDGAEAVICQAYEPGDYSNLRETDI
T2 sequence (P43140 whole entry): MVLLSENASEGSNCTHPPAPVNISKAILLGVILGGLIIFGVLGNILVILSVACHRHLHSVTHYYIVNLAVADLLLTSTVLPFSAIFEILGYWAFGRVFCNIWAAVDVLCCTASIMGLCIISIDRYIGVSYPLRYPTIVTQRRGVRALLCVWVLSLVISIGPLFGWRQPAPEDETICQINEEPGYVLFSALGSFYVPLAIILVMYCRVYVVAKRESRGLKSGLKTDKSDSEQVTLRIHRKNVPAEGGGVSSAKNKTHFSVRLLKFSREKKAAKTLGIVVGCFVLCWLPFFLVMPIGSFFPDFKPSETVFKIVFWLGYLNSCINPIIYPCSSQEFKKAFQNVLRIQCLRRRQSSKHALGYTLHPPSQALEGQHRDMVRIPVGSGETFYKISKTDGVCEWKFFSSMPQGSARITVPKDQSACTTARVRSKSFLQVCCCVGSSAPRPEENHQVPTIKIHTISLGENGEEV
The series is described as follows: Displacement of [3H]-prazosin from alpha1 adrenoceptor in Wistar Hannover rat cerebral cortex membranes after 50 mins. The series is classed as cell membranes, Membrane. The essentials: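 Rat cerebral cortex membranes ([…]) with 1 nM [3H]-prazosin in 50 mM Tris-HCl pH 7.4, 120 mM NaCl, 5 mM KCl, 5 mM CaCl2, 1 mM MgCl2, plus varied drug concentrations. Incubated 50 min at 25 °C, filtered on PEI-soaked GF/C. Nonspecific binding with 10 phentolamine.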

The target of series [8] is ATP-dependent translocase ABCB1 (Homo sapiens, UniProt P08183). The series is described as follows: Activity at human MDR1 expressed in MDCK cells assessed as Calcein-AM uptake after 30 mins by fluorescence assay. The series is classed as ADME, cell-based. The method in brief:
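P-gp interaction measured with the Calcein-AM assay in MDCK-MDR1 cells, which overexpress P-gp.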

The test system of series [9] is Hippocampus. Put plainly: Drug uptake in Wistar rat hippocampus after 45 mins by autoradiography. The series is classed as ADME, tissue-based. The essentials: (§1)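 Horizontal 20 µm cryosections of male Wistar rat brain, thawed 30 min, pre-incubated 10 min at 4 °C in 50 mM Tris-HCl pH 7.4. Incubated 45 min at rt with 9 nM [18F]-tracer in Tris-HCl/1% BSA (n = 4), alone or with blocker. Washed, air-dried, phosphor-imaged after 15 min exposure.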

Series [10] has as its system Brain. Put plainly: Drug uptake in Wistar rat brain slices after 45 mins by autoradiography in presence of 0.9 uM of unlabelled 2-(3-(6,7-Dimethoxy-3,4-dihydroisoquinolin-2(1H)-yl)propyl)-5-(2-fluoroethoxy)-3,4-dihydroisoquinolin-1(2H)-one. The series is classed as ADME, tissue-based. The method in brief: as §1
For series [11], the system named is Cerebellum. Put plainly: Drug uptake in cerebellum of Wistar rat at 47 MBq, iv up to 90 mins by PET analysis. The settings on record: in vivo, 1.5 h. The series is classed as ADME, organism-based. The method in brief:
(§2)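 Male Wistar rat under isoflurane given 47 MBq (0.8 nmol) [18F]-tracer via tail vein. Head scanned 0–90 min by list-mode PET, then CT. Blocking rat received 1 mg/kg haloperidol iv just before tracer (34 MBq). 2D-OSEM reconstruction with no attenuation correction. ROI analysis gives SUV (Bq/cm3 per injected Bq/g).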

For series [12], the system named is Cerebellum. The series is described as follows: Drug uptake in Wistar rat cerebellum after 45 mins by autoradiography. The series is classed as ADME, tissue-based. The method in brief:
as §1

Series [13] in a line: Drug uptake in olfactory of Wistar rat at 47 MBq, iv up to 90 mins by PET analysis in presence of haloperidol. The series is classed as ADME, organism-based. The settings on record: in vivo, 1.5 h.
Series [14] relates to Cerebellum. The series is described as follows: Drug uptake in cerebellum of Wistar rat at 47 MBq, iv up to 90 mins by PET analysis in presence of haloperidol. The series is classed as ADME, organism-based. To be noted: in vivo, 1.5 h.
The test system of series [15] is Cerebral cortex. The series is described as follows: Drug uptake in cerebral cortex of Wistar rat at 47 MBq, iv up to 90 mins by PET analysis in presence of haloperidol. To be noted: in vivo, 1.5 h. The series is classed as ADME, organism-based.
Series [16] concerns Bone. The series is described as follows: Drug uptake in bone of Wistar rat at 47 MBq, iv up to 90 mins by PET analysis. The series is classed as ADME, organism-based, Bone element. To be noted: in vivo, 1.5 h. The essentials: as §2
Series [17] has as its system Cerebral cortex. Put plainly: Drug uptake in Wistar rat cerebral cortex after 45 mins by autoradiography. The series is classed as ADME, tissue-based. The method in brief:
as §1

Series [18] can be described thus: Drug uptake in olfactory of Wistar rat at 47 MBq, iv up to 90 mins by PET analysis. The series is classed as ADME, organism-based. To be noted: in vivo, 1.5 h. The essentials:
as §2

The subject of series [19] is Cerebral cortex. The series is described as follows: Drug uptake in cerebral cortex of Wistar rat at 47 MBq, iv up to 90 mins by PET analysis. To be noted: in vivo, 1.5 h. The series is classed as ADME, organism-based. The method in brief: as §2
Series [20] concerns Brain. The series is described as follows: Drug uptake in Wistar rat brain slices after 45 mins by autoradiography in presence of 90 uM of haloperidol. The series is classed as ADME, tissue-based. The essentials:
as §1

SMILES strings stand for the structures.

Sequence of Sigma non-opioid intracellular receptor 1 (Q60492 whole entry): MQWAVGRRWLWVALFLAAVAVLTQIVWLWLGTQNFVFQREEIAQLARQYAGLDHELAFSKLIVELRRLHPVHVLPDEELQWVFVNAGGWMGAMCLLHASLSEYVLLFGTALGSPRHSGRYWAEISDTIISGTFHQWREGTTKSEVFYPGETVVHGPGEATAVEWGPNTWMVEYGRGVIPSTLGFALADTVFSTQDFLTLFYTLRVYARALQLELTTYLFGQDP
Sequence of ATP-dependent translocase ABCB1 (P08183 whole entry): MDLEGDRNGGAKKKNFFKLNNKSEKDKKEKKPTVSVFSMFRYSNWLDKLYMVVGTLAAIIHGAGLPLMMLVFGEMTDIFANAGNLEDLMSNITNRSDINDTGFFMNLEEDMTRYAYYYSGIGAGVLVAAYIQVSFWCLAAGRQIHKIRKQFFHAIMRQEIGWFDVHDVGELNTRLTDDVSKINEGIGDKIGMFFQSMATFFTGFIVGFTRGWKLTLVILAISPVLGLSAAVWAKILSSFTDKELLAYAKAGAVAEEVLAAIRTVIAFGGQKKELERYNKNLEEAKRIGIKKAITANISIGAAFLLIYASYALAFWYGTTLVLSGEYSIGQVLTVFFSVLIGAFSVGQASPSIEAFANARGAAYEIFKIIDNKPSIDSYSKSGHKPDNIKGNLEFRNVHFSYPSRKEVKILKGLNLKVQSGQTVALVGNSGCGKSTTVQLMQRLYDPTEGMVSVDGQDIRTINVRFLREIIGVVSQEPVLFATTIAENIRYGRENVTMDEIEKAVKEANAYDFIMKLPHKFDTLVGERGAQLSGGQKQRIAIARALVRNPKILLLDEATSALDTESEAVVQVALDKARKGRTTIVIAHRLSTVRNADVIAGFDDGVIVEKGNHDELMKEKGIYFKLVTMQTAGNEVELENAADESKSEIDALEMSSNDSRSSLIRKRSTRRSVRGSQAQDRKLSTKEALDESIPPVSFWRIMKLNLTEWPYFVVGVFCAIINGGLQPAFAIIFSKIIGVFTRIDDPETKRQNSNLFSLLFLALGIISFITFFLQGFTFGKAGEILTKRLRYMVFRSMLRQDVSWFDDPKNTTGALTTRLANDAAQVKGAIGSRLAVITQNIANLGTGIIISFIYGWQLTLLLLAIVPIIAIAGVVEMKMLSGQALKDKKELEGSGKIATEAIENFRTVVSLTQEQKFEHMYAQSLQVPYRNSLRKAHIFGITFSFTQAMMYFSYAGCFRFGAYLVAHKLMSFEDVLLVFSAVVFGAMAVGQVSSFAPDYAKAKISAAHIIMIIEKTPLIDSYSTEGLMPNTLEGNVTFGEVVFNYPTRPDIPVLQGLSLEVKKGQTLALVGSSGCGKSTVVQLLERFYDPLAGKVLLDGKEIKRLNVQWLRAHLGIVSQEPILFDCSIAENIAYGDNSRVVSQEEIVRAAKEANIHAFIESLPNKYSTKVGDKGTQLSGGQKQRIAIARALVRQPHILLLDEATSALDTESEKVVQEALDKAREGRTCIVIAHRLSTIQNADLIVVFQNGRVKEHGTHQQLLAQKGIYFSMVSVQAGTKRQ

One may read the Ki as the dissociation constant of the complex between target and ligand, obtained from inhibition or displacement. Turning to `COc1cc2c(cc1OC)CN(CCCN1CCc3cc(F)ccc3C1=O)CC2`, the Ratio Ki in [1] worked out at 87. The Ki was 3.56 nM in series [2] and 311 nM in series [3].

Usually EC50 stands for the concentration at which the effect is half-maximal. Turning to `COc1cc2c(cc1OC)CN(CCCN1CCc3c(OCCF)cccc3C1=O)CC2`, the inhibition constant (Ki) in series [4] is more than 1000 nM; in series [5] it was more than 1000 nM; in series [7], 764 nM; in series [2] it was 9.24 nM; in series [3], 3100 nM. Also, in series [6], the Ratio is listed as 2.58. Also, the Ratio Ki in [1] stood at 330. In series [8], the EC50 was 5000 nM.

In the case of `COc1cc2c(cc1OC)CN(CCCN1CCc3c(OCC[18F])cccc3C1=O)CC2`, the Drug uptake result was “Active” in [9]; “Not Active” in [10]; “Active” in series [11]; “Active” in series [12]; “Not Active” in series [13]; “Not Active” in [14]. Moreover, the Drug uptake entry is given as “Not Active” in [15]; “Not Active” in series [16]; “Active” in series [17]; “Active” in [18]; “Active” in [19]; “Not Active” in [20].

As for `COc1cc2c(cc1OC)CN(CCCN1CCc3c(OC)cccc3C1=O)CC2`, in series [1], the Ratio Ki is 574. For the same molecule, the figures for the inhibition constant Ki in series [2] and in series [3] were 4.24 nM and 2440 nM, respectively.

On to `COc1cc2c(cc1OC)CN(CCCN1CCc3cccc(OC)c3C1=O)CC2`, for which the Ratio Ki in series [1] was found to be 101. Besides, the values for the inhibition constant Ki in series [2] and in [3] were 16.3 nM and 1630 nM, respectively.

With `COc1ccc2c(c1)CCN(CCCN1CCc3cc(OC)c(OC)cc3C1)C2=O`, in series [1], the Ratio Ki was found to be 70. Further, the Ki in series [2] was 5.74 nM; in series [3], 402 nM.

For the molecule `COc1cc2c(cc1OC)CN(CCCN1CCc3cc(OC)c(OC)cc3C1=O)CC2`, the Ratio Ki in series [1] came out at 127. The inhibition constant (Ki) in series [2] was determined as 20.1 nM; in [3] it was 2570 nM.

With `COc1cc2c(cc1OC)CN(CC/C=C1\CCCc3c(OC)cccc31)CC2`, the EC50 in series [8] is 1100 nM.
